What was measured:
Assay type in all cases: functional, cell-based; call rule not given here
[1] = molecular target: T1, P2Y purinoceptor 2 (Homo sapiens, UniProt P41231); assay: Agonist activity evaluated as change in the level of cytosolic calcium in 1321N astrocytoma cells infected with a retrovirus encoding the human P2Y2 receptor
[2] = molecular target: T2, P2Y purinoceptor 4 (Homo sapiens, UniProt P51582); assay: Agonist activity evaluated as change in the level of cytosolic calcium in 1321N astrocytoma cells infected with a retrovirus encoding the human P2Y4 receptor
T2 sequence (P51582 whole entry): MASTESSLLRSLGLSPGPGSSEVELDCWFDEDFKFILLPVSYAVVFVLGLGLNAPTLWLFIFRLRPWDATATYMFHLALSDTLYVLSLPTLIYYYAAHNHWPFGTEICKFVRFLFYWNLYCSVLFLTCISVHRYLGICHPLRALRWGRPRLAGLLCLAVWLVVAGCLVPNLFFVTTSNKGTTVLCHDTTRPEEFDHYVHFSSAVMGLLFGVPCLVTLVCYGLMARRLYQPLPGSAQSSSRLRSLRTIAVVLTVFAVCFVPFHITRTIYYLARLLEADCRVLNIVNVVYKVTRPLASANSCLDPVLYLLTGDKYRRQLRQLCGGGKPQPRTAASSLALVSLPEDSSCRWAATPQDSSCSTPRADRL

[3] = molecular target: P2Y purinoceptor 6 (Homo sapiens, UniProt Q15077); assay: Agonist activity evaluated as change in the level of cytosolic calcium in 1321N astrocytoma cells infected with a retrovirus encoding the human P2Y6 receptor
P2Y purinoceptor 6, sequence (Q15077 whole entry): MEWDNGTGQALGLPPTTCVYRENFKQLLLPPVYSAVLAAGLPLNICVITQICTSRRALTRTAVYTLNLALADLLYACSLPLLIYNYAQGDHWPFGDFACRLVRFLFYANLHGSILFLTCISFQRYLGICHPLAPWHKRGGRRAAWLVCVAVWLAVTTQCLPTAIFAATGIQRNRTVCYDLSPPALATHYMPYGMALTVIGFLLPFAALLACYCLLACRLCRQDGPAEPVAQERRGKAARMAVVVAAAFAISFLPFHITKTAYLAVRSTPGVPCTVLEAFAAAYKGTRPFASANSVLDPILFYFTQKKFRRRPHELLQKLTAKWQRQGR
How it was run: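 Cells grown to confluence, then loaded with Fluo-3 AM (2.5 μM final) for 60 min at 25 °C in buffer (mM: KCl 10.0, NaCl 118, CaCl2 2.5, MgCl2 1.0, HEPES 20, glucose 10; pH 7.4). Dye washed off. Activation read as change in fluorescence intensity on FLIPR (cytosolic calcium mobilization). Agonist potency given as EC50.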

[4] = molecular target: P2Y purinoceptor 1 (Homo sapiens, UniProt P47900); assay: Agonist activity evaluated as change in the level of cytosolic calcium in 1321N astrocytoma cells infected with a retrovirus encoding the human P2Y1 receptor at 100 uM; IA is inactive
P2Y purinoceptor 1, sequence (P47900 whole entry): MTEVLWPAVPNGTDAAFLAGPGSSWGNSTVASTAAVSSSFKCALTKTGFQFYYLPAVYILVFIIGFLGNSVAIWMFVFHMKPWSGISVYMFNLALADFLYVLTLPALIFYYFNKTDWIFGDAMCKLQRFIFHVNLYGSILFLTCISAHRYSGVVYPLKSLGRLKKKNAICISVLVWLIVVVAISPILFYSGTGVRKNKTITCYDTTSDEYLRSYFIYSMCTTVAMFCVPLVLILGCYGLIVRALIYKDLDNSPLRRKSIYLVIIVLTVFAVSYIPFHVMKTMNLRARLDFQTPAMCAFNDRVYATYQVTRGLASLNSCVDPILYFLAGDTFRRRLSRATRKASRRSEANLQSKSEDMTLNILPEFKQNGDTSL

[5] = molecular target: T2, P2Y purinoceptor 4; assay: Agonist activity evaluated as change in the level of cytosolic calcium in 1321N astrocytoma cells infected with a retrovirus encoding the human P2Y4 receptor at 100 uM; IA is inactive
[6] = molecular target: T1, P2Y purinoceptor 2; assay: Agonist activity evaluated as change in the level of cytosolic calcium in 1321N astrocytoma cells infected with a retrovirus encoding the human P2Y2 receptor at 100 uM; IA is inactive

T1 sequence (P41231 whole entry): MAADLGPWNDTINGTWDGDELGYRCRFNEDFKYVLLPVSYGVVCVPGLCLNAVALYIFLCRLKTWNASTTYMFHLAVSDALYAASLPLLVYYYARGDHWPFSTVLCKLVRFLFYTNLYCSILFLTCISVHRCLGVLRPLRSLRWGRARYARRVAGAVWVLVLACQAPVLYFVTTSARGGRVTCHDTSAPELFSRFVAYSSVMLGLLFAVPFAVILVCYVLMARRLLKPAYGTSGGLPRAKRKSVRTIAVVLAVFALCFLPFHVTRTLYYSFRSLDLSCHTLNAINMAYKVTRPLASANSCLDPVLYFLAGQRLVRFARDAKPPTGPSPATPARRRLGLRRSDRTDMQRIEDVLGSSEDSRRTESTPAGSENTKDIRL

| SMILES | EC50 [1] | EC50 [2] | EC50 [3] | EC50 [4] | EC50 [5] | EC50 [6] |
| --- | --- | --- | --- | --- | --- | --- |
| O=c1ccn([C@@H]2O[C@H](COP(=O)(O)OP(=O)(O)OP(=O)(O)O)[C@@H](O)[C@H]2O)c(=O)[nH]1 [URIDINE TRIPHOSPHATE] | 0.03 µM | 0.1 µM | > 10 µM | Not Active | – | – |
| O=c1ccn([C@@H]2O[C@H](COP(=O)(O)OP(=O)(O)OP(=O)(O)OP(=O)(O)OP(=O)(O)OP(=O)(O)OP(=O)(O)OC[C@@H]3O[C@H](n4ccc(=O)[nH]c4=O)[C@@H](O)[C@H]3O)[C@@H](O)[C@H]2O)c(=O)[nH]1 | 8.4 µM | > 30 µM | > 100 µM | Not Active | – | – |
| O=c1ccn([C@@H]2O[C@H](COP(=O)(O)OP(=O)(O)O)[C@@H](O)[C@H]2O)c(=O)[nH]1 [URIDINE_DIPHOSPHATE] | > 10 µM | – | 0.1 µM | Not Active | Not Active | – |
| O=c1ccn([C@@H]2O[C@H](COP(=O)(O)OP(=O)(O)OC[C@@H]3O[C@H](n4ccc(=O)[nH]c4=O)[C@@H](O)[C@H]3O)[C@@H](O)[C@H]2O)c(=O)[nH]1 | – | – | > 30 µM | Not Active | Not Active | Not Active |
| O=c1ccn([C@@H]2O[C@H](COP(=O)(O)OP(=O)(O)OP(=O)(O)OP(=O)(O)OP(=O)(O)OC[C@@H]3O[C@H](n4ccc(=O)[nH]c4=O)[C@@H](O)[C@H]3O)[C@@H](O)[C@H]2O)c(=O)[nH]1 | 5.6 µM | > 20 µM | > 30 µM | Not Active | – | – |
| O=c1ccn([C@@H]2O[C@H](COP(=O)(O)OP(=O)(O)OP(=O)(O)OC[C@@H]3O[C@H](n4ccc(=O)[nH]c4=O)[C@@H](O)[C@H]3O)[C@@H](O)[C@H]2O)c(=O)[nH]1 | 22 µM | > 100 µM | 0.2 µM | Not Active | – | – |
| O=c1ccn([C@@H]2O[C@H](COP(=O)(O)OP(=O)(O)OP(=O)(O)OP(=O)(O)OP(=O)(O)OP(=O)(O)OC[C@@H]3O[C@H](n4ccc(=O)[nH]c4=O)[C@@H](O)[C@H]3O)[C@@H](O)[C@H]2O)c(=O)[nH]1 | 9.8 µM | > 30 µM | > 30 µM | Not Active | – | – |
| O=c1ccn([C@@H]2O[C@H](COP(=O)(O)OP(=O)(O)OP(=O)(O)OP(=O)(O)OC[C@@H]3O[C@H](n4ccc(=O)[nH]c4=O)[C@@H](O)[C@H]3O)[C@@H](O)[C@H]2O)c(=O)[nH]1 | – | 0.4 µM | 20 µM | Not Active | – | – |
